Results published in ChEMBL document CHEMBL1641489, “Syntheses, structures and antibiotic activities of LpxC inhibitors based on the diacetylene scaffold” (Bioorg Med Chem, 2011).
≈ marks a conversion by molar mass, not a printed value.

Key:
Pseudomonas aeruginosa = test: Antibacterial activity against Pseudomonas aeruginosa PAO1 by NCCLS assay; type: functional
How it was run: (§1)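 Broth microdilution MIC per NCCLS protocol, adapted to 96-well format in LB medium containing 5% DMSO; MIC taken as lowest concentration inhibiting bacterial growth.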

Escherichia coli [1] = test: Antibacterial activity against Escherichia coli W3110PA replaced with Pseudomonas aeruginosa lpxC gene by NCCLS assay; type: functional
How it was run: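 MIC by the NCCLS protocol in LB medium with 5% DMSO. Strain: W3110 with chromosomal lpxC swapped for P. aeruginosa lpxC. The swap was made by λ-red recombination in DY330 and moved into W3110 by P1vir transduction, selecting on LB/agar with 15 μg/mL L-161,240 and 10 mM sodium citrate.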

Escherichia coli [2] = test: Antibacterial activity against Escherichia coli W3110RL replaced with Rhizobium leguminosarum lpxC gene by NCCLS assay; type: functional
How it was run: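 MIC by the NCCLS protocol in LB medium with 5% DMSO. Strain: E. coli with native lpxC replaced by the R. leguminosarum gene.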

Escherichia coli [3] = test: Antibacterial activity against Escherichia coli W3110 by NCCLS assay; type: functional; how it was run: as §1
[4] = target: T1, UDP-3-O-acyl-N-acetylglucosamine deacetylase (Escherichia coli K-12, UniProt P0A725); test: Inhibition of Escherichia coli LpxC
T1 sequence (P0A725 whole entry): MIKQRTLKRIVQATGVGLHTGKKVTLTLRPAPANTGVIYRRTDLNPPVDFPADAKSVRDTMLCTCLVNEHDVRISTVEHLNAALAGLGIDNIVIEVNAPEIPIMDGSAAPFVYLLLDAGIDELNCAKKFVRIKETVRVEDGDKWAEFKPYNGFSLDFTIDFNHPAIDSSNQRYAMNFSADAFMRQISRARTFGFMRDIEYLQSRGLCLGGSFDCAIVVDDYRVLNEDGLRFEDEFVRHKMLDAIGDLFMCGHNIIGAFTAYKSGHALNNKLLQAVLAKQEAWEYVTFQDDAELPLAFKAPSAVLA

| Compound | MIC (Pseudomonas aeruginosa) | MIC (Escherichia coli [1]) | MIC (Escherichia coli [2]) | MIC (Escherichia coli [3]) | Ki ([4]; read-out: Ki) | Ki ([4]; read-out: Ki(app)) |
| --- | --- | --- | --- | --- | --- | --- |
| C[C@H](O)[C@H](NC(=O)c1ccc(C#CC#Cc2ccc(N)cc2)cc1)C(=O)NO | 0.9 µg/mL (≈ 2.38 µM) | 0.8 µg/mL (≈ 2.12 µM) | 12.5 µg/mL (≈ 33.1 µM) | 0.07 µg/mL (≈ 0.185 µM) |  |  |
| C[C@@H](O)[C@H](NC(=O)c1ccc(C#CC#Cc2ccc(N)cc2)cc1)C(=O)NO | 0.5 µg/mL (≈ 1.32 µM) | 0.5 µg/mL (≈ 1.32 µM) | 3.9 µg/mL (≈ 10.3 µM) | 0.03 µg/mL (≈ 0.0795 µM) |  |  |
| C[C@@H](O)[C@@H](NC(=O)c1ccc(C#CC#Cc2ccc(N)cc2)cc1)C(=O)NO | > 25 µg/mL | > 25 µg/mL | > 25 µg/mL | 6.3 µg/mL (≈ 16.7 µM) |  |  |
| C[C@@H](O)[C@H](NC(=O)c1ccc(C#Cc2ccc(CN3CCOCC3)cc2)cc1)C(=O)NO | 1.6 µg/mL (≈ 3.66 µM) | 1.3 µg/mL (≈ 2.97 µM) | 125 µg/mL (≈ 286 µM) | 0.2 µg/mL (≈ 0.457 µM) |  |  |
| C[C@H](O)[C@@H](NC(=O)c1ccc(C#CC#Cc2ccc(N)cc2)cc1)C(=O)NO | > 25 µg/mL | > 25 µg/mL | > 25 µg/mL | 3.1 µg/mL (≈ 8.21 µM) |  |  |
| C[C@@H](O)[C@H](NC(=O)c1ccc(C#CC#Cc2cccc(N)c2)cc1)C(=O)NO | 1.3 µg/mL (≈ 3.44 µM) | 1.3 µg/mL (≈ 3.44 µM) | 6.3 µg/mL (≈ 16.7 µM) | 0.06 µg/mL (≈ 0.159 µM) |  |  |
| C[C@@H](O)[C@H](NC(=O)c1ccc(C#CC#Cc2ccccc2N)cc1)C(=O)NO | 12.5 µg/mL (≈ 33.1 µM) | 8.3 µg/mL (≈ 22 µM) | > 25 µg/mL | 0.5 µg/mL (≈ 1.32 µM) |  |  |
| C[C@@H](O)[C@H](NC(=O)c1ccc(C#CC#Cc2ccccc2)cc1)C(=O)NO | 0.7 µg/mL (≈ 1.93 µM) | 0.7 µg/mL (≈ 1.93 µM) | 6.3 µg/mL (≈ 17.4 µM) | 0.05 µg/mL (≈ 0.138 µM) | 0.18 nM | 0.55 nM |
